Assay results from ChEMBL document CHEMBL1156920, “Structural analogues of schweinfurthin F: probing the steric, electronic, and hydrophobic properties of the D-ring substructure” (Bioorg Med Chem, 2010).

Tests used:
A549 [1] = test: Selectivity index, ratio of EC50 for human A549 cells to EC50 for SF295 cells; assay type: functional
How it was run: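 SF-295 cells were kept in RPMI 1640 and A549 in F-12, each with 10% FBS, pen-strep, amphotericin B and L-glutamine, at 37 °C and 5% CO2. Cells at 60% confluency were dosed for 44 h, then given 0.06 mg/mL MTT for 4 h (SF-295 in phenol-red-free RPMI). Acid/Triton/isopropanol stop was added overnight at 37 °C, and OD read at 540/650 nm. EC50 ratio is A549 over SF-295.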

SF-295 = test: Cytotoxicity against human SF295 cells after 44 hrs by MTT assay; assay type: functional, cell-based; conditions: SF-295, 44 h
How it was run: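 SF-295 cells cultured in RPMI 1640 and A549 cells in F-12, each with 10% FBS, penicillin–streptomycin, amphotericin B and L-glutamine, at 37 °C in 5% CO2. Cells were grown to 60% confluency, then treated for 44 h. Medium was replaced with medium containing 0.06 mg/mL MTT (phenol red-free RPMI for SF-295) for 4 h. Acid/Triton/isopropanol stop solution was added, plates incubated overnight at 37 °C, OD read at 540 and 650 nm, and EC50 calculated.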

SK-MEL-5 = test: Growth inhibition of human SK-MEL-5 cells; assay type: functional; conditions: for TGI: read-out: pTGI (converted)
SK-MEL-28 = test: Growth inhibition of human SK-MEL-28 cells; assay type: functional
SNB-19 = test: Growth inhibition of human SNB19 cells; assay type: functional
SW-620 = test: Growth inhibition of human SW620 cells; assay type: functional
HT-29 = test: Growth inhibition of human HT-29 cells; assay type: functional; conditions: for TGI: read-out: pTGI (converted)
HCC 2998 = test: Growth inhibition of human HCC2998 cells; assay type: functional; conditions: for TGI: read-out: pTGI (converted)
NCI-H460 = test: Growth inhibition of human NCI-H460 cells; assay type: functional; conditions: for TGI: read-out: pTGI (converted)
NCI-H23 = test: Growth inhibition of human NCI-H23 cells; assay type: functional; conditions: for TGI: read-out: pTGI (converted)
HOP-62 = test: Growth inhibition of human HOP62 cells; assay type: functional; conditions: for TGI: read-out: pTGI (converted)
A549 [2] = test: Growth inhibition of human A549 cells; assay type: functional; conditions: for TGI: read-out: pTGI (converted)
HL-60(TB) = test: Growth inhibition of human HL-60(TB) cells; assay type: functional; conditions: for CC50: read-out: pLC50 (the source's name) (converted); for TGI: read-out: pTGI (converted)
OVCAR-4 = test: Growth inhibition of human OVCAR4 cells; assay type: functional; conditions: for CC50: read-out: pLC50 (the source's name) (converted); for TGI: read-out: pTGI (converted)
A498 = test: Growth inhibition of human A498 cells; assay type: functional; conditions: for TGI: read-out: pTGI (converted)
RXF 393 = test: Growth inhibition of human RXF393 cells; assay type: functional; conditions: for CC50: read-out: pLC50 (the source's name) (converted); for TGI: read-out: pTGI (converted)
NCI/ADR-RES = test: Growth inhibition of human NCI/ADR-RES cells; assay type: functional; conditions: for CC50: read-out: pLC50 (the source's name) (converted); for TGI: read-out: pTGI (converted)
[3] = Growth inhibition of human Hs 578T cells; assay type: functional
BT-549 = test: Growth inhibition of human BT549 cells; assay type: functional; conditions: for CC50: read-out: pLC50 (the source's name) (converted); for TGI: read-out: pTGI (converted)
T47D = test: Growth inhibition of human T47D cells; assay type: functional; conditions: for CC50: read-out: pLC50 (the source's name) (converted)
MDA-MB-468 = test: Growth inhibition of human MDA-MB-468 cells; assay type: functional; conditions: for TGI: read-out: pTGI (converted)
OVCAR-8 = test: Growth inhibition of human OVCAR8 cells; assay type: functional
[4] = read-out: pLC50 (the source's name) (converted)

COc1cc(/C=C/c2cc(O)c(CCC(C)C)c(O)c2)cc2c1O[C@]1(C)CC[C@@H](O)C(C)(C)[C@H]1C2
Ratio EC50 (A549 [1]): 10
EC50 (SF-295): 0.4 µM
GI50 (SK-MEL-5): 0.0832 µM
LC50 (SK-MEL-5): 4.47 µM
TGI (SK-MEL-5): 1.51 µM
GI50 (SK-MEL-28): 0.123 µM
CC50 (SK-MEL-28; [4]): 37.2 µM
TGI (SK-MEL-28; read-out: pTGI (converted)): 11.2 µM
GI50 (SNB-19): 0.372 µM
GI50 (SW-620): 0.214 µM
CC50 (SW-620; [4]): 14.8 µM
TGI (SW-620; read-out: pTGI (converted)): 2.34 µM
GI50 (HT-29): 0.813 µM
LC50 (50% lethal concentration) (HT-29): 97.7 µM
TGI (HT-29): 4.47 µM
GI50 (HCC 2998): 0.794 µM
LC50 (HCC 2998): 38 µM
TGI (HCC 2998): 10.5 µM
GI50 (NCI-H460): 0.0661 µM
LC50 (NCI-H460): 51.3 µM
TGI (NCI-H460): 1.78 µM
GI50 (NCI-H23): 1.29 µM
LC50 (NCI-H23): 81.3 µM
TGI (NCI-H23): 19.5 µM
GI50 (HOP-62): 0.0513 µM
LC50 (HOP-62): 13.8 µM
TGI (HOP-62): 0.603 µM
GI50 (A549 [2]): 0.166 µM
LC50 (50% lethal concentration) (A549 [2]): > 100 µM
TGI (A549 [2]): 17.4 µM
GI50 (HL-60(TB)): 0.251 µM
CC50 (HL-60(TB)): > 100 µM
TGI (HL-60(TB)): 38.9 µM
GI50 (OVCAR-4): 1.41 µM
CC50 (OVCAR-4): > 100 µM
TGI (OVCAR-4): 38 µM
GI50 (A498): 0.158 µM
LC50 (A498): 36.3 µM
TGI (A498): 6.31 µM
GI50 (RXF 393): 0.01 µM
CC50 (RXF 393): 8.32 µM
TGI (RXF 393): 0.0891 µM
GI50 (NCI/ADR-RES): 2.34 µM
CC50 (NCI/ADR-RES): > 100 µM
TGI (NCI/ADR-RES): 47.9 µM
GI50 [3]: 0.0309 µM
CC50 [3, 4]: > 100 µM
TGI ([3]; read-out: pTGI (converted)): 0.166 µM
GI50 (BT-549): 0.363 µM
CC50 (BT-549): > 100 µM
TGI (BT-549): 28.8 µM
GI50 (T47D): 2.04 µM
CC50 (T47D): > 100 µM
GI50 (MDA-MB-468): 0.851 µM
LC50 (MDA-MB-468): 57.5 µM
TGI (MDA-MB-468): 4.37 µM

COc1cc(CCc2cc(O)c(C/C=C(\C)CC/C=C(\C)CO)c(O)c2)cc2c1O[C@]1(C)CC[C@@H](O)C(C)(C)[C@H]1C2
GI50 (OVCAR-8): 8.32 µM
CC50 (OVCAR-8; [4]): > 100 µM
TGI (OVCAR-8; read-out: pTGI (converted)): 64.6 µM
EC50 (SF-295): > 10 µM
GI50 (SK-MEL-5): 3.39 µM
LC50 (SK-MEL-5): 33.1 µM
TGI (SK-MEL-5): 11 µM
GI50 (SNB-19): 4.17 µM
LC50 (SNB-19): 49 µM
TGI (SNB-19; read-out: pTGI (converted)): 18.2 µM
GI50 (HT-29): 7.94 µM
LC50 (50% lethal concentration) (HT-29): 87.1 µM
TGI (HT-29): 26.3 µM
GI50 (HCC 2998): 6.17 µM
TGI (HCC 2998): 25.1 µM
GI50 (NCI-H460): 3.31 µM
LC50 (NCI-H460): 38.9 µM
TGI (NCI-H460): 10.7 µM
GI50 (NCI-H23): 6.92 µM
LC50 (NCI-H23): 85.1 µM
TGI (NCI-H23): 25.7 µM
GI50 (HOP-62): 10 µM
LC50 (HOP-62): 53.7 µM
TGI (HOP-62): 22.9 µM
GI50 (A549 [2]): 4.9 µM
LC50 (50% lethal concentration) (A549 [2]): > 100 µM
TGI (A549 [2]): 95.5 µM
GI50 (HL-60(TB)): 3.02 µM
CC50 (HL-60(TB)): 95.5 µM
TGI (HL-60(TB)): 12.6 µM
GI50 (OVCAR-4): 11.5 µM
CC50 (OVCAR-4): > 100 µM
TGI (OVCAR-4): 45.7 µM
GI50 (A498): 7.59 µM
LC50 (A498): > 100 µM
TGI (A498): 61.7 µM
GI50 (RXF 393): 0.363 µM
CC50 (RXF 393): > 100 µM
TGI (RXF 393): 1.38 µM
GI50 (NCI/ADR-RES): 17.4 µM
CC50 (NCI/ADR-RES): > 100 µM
TGI (NCI/ADR-RES): 61.7 µM
GI50 (BT-549): 3.16 µM
CC50 (BT-549): 75.9 µM
TGI (BT-549): 21.9 µM
GI50 (T47D): 5.89 µM
CC50 (T47D): > 100 µM
TGI (T47D; read-out: pTGI (converted)): 35.5 µM
GI50 (MDA-MB-468): 5.89 µM
LC50 (MDA-MB-468): > 100 µM
TGI (MDA-MB-468): 50.1 µM
